Sampled rows, rich in hits. Any-hit rate of the full collection: about 2.3%.
EWS-Fli inh – inhibitors of EWS/Fli oncoprotein transcriptional activity; inhibition, % at 12.6 µM; hit rate 0.67% among 350,000; A673 NR0B1-luciferase reporter, viability-normalised;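 active means mean inhibition of at least 50% after viability correction, with every replicate also passing that limit; inconclusive means mean reaches 50% but only one of two replicates passes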;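 further: firefly luciferase signal divided by Alamar Blue viability fluorescence both relative to DMSO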
PGC1a acetyl inh – modulators of PGC1a acetylation | U2OS PGC1a acetylation, AlphaScreen anti-acetyl-lysine; with virally co-expressed GCN5 acetyltransferase | inhibition, % at 15.6 µM | hit rate 0.17% among 350,000 | AID 651687;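 active means every replicate shows inhibition of at least 40%; inconclusive means mean inhibition at least 40% but some replicate below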;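 further: 0% = neutral control wells and 100% = positive control wells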
F508del corr – CFTR F508del correction in bronchial cells | CFBE cells, YFP halide quenching; stimulated with forskolin plus potentiator P3; % fluorescence drop versus neutral controls | hit rate 0.36% among 350,000 | AID 720511 | activity (quench increase), % at 7.58 µM;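 active means mean added fluorescence quench of at least 8% versus neutral control, with both replicates also reaching 8%; inconclusive means only one of the mean or replicate conditions met; inactive means mean below 8% and not both replicates reaching 8%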;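 further: cells transiently co-express mutant CFTR-F508del with the halide-sensitive YFP; corrector assay measuring rescue of mutant channel to the surface after 24 h compound exposure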
FN deposit inh – fibronectin deposition inhibition; inhibition, % at 12.6 µM; AH1F fibroblasts, Alexa488-fibronectin deposition fluorescence, overnight; hit rate 0.086% among 350,000;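 active means mean inhibition across replicates of 30% or more, regardless of how many single replicates reach that level; inconclusive means mean under 30% yet at least half of replicates reach 30%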;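 further: positive control wells lacked labelled fibronectin entirely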
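test system = AH1F fibroblasts assembling fluorescent fibronectin matrix | quantity = 10000 AH1F cells per well | buffer or medium = DMEM plus 2% serum, read in PBS | doses = single dose, pinned | incubation = 1 h cell attachment, overnight exposure to compound and label | detection = fluorescence at 485 nm excitation, 525 nm emission | read-out basis = inhibition from reduced deposited-fibronectin fluorescence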
Env fusion inh – HIV envelope-mediated fusion inhibition | HeLa-JRFL Env/CEM21 cell fusion, luciferase | hit rate 1.1% among 360,000 | inhibition, % at 12.3 µM;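 active means mean replicate inhibition score of at least 50 and every replicate individually at or above 50; inconclusive means only one of the two criteria met; inactive means mean below 50 and not all replicates reaching 50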;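 further: 0% = plate neutral controls and 100% = maraviroc near 300 nM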
PAX8 inh HTS – lowers PAX8-driven luciferase in RMG-I cells; RMG-I TPO-luciferase reporter, SteadyGlo, 24 h; inhibition, % at 12.6 µM; hit rate 1.2% among 360,000; AID 652154;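 active means mean replicate inhibition at least 60% with every replicate also reaching 60%; inconclusive means only one of the two criteria is met; inactive means mean below 60% and not all replicates reaching 60%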;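 further: luciferase light reporting Pax8 driven TPO promoter activity; plate controls were median of neutral control wells for no effect and mitoxantrone controls for full effect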
Starred values were filed as active, the others as inactive; ! = not confirmed by another sample; [ ] = dose if it differs, or a comment.

What do the screens show for `CC(=O)c1cccc(NC(=O)c2ccc([N+](=O)[O-])o2)c1`?
EWS-Fli inh: 28.6; PGC1a acetyl inh: -27.4; F508del corr: 0.7; FN deposit inh: 0.1; Env fusion inh: -4.6; PAX8 inh HTS: 57.0

What do the screens show for `C[C@@H]1CN([C@@H](C)CO)C(=O)Cc2cc(NS(=O)(=O)c3ccccc3)ccc2O[C@@H]1CN(C)Cc1ccc(C(F)(F)F)cc1`?
PGC1a acetyl inh: 1.1; F508del corr: 0.0; PAX8 inh HTS: -1.8

How did C[C@@H]1CN([C@H](C)CO)S(=O)(=O)c2ccc(C#Cc3cccnc3)cc2O[C@H]1CN(C)C(=O)Nc1ccc2c(c1)OCO2 do in these assays?
EWS-Fli inh: 22.4; PGC1a acetyl inh: -8.8; Env fusion inh: -7.8[16.7 µM]; PAX8 inh HTS: -1.1

What do the screens show for `CCOC(=O)C[N+](C)(C)CCOC1CC2CCC1(C)C2(C)C` (stereo not drawn)?
FN deposit inh: -8.7; Env fusion inh: -15.5; PAX8 inh HTS: 1.6

What do the screens show for `COc1ccccc1C(=O)N(CCC1CCCN1C)c1nc2ccccc2s1` (stereo not drawn)?
EWS-Fli inh: 61.4*; F508del corr: 1.8; FN deposit inh: 3.4; Env fusion inh: -97.1; PAX8 inh HTS: -104.0

What do the screens show for `O=C(NC(=S)Nc1ccc(CN2CCOCC2)cc1)c1ccc(-c2cccc(Cl)c2)o1`?
EWS-Fli inh: 28.3; PGC1a acetyl inh: -16.8; F508del corr: 2.8; FN deposit inh: -17.6; Env fusion inh: 14.7; PAX8 inh HTS: 0.2

How did CCc1c(C)nc(Nc2nc(C)c3ccc(OC)cc3n2)[nH]c1=O do in these assays?
EWS-Fli inh: -81.1; PGC1a acetyl inh: 10.0; F508del corr: 1.3

Results for C[C@H](CO)N1C[C@H](C)[C@@H](CN(C)S(=O)(=O)c2ccc(Cl)cc2)Oc2ccc(NC(=O)CCN3CCOCC3)cc2CC1=O ?
EWS-Fli inh: -1.9; PGC1a acetyl inh: -0.4; F508del corr: -0.6; Env fusion inh: -11.5[16.7 µM]

What do the screens show for `COc1ccc(CCN(Cc2cccs2)S(=O)(=O)c2ccc(-n3cnnn3)cc2)cc1OC`?
PGC1a acetyl inh: -19.8; FN deposit inh: -2.3; Env fusion inh: 86.4*; PAX8 inh HTS: 39.2

Results for O=S(=O)(NCCc1csc(-c2cccnc2)n1)c1ccc(Cl)s1 ?
EWS-Fli inh: 14.5; PGC1a acetyl inh: 1.2; F508del corr: -1.6; FN deposit inh: 7.3; Env fusion inh: 121.9*; PAX8 inh HTS: 8.2

How did COc1ccc(/C=N/NC(=O)c2ccoc2C)cc1COc1c(C)cccc1C do in these assays?
PGC1a acetyl inh: -1.8; FN deposit inh: -2.1; Env fusion inh: 76.3*; PAX8 inh HTS: 1.8

How did CCc1ccc(NC(=O)c2nc(S(=O)(=O)Cc3ccccc3)ncc2Cl)cc1 do in these assays?
F508del corr: 2.2; FN deposit inh: 50.8*; Env fusion inh: inconclusive; PAX8 inh HTS: 53.2

How did COC(=O)C[C@@H]1CC[C@H]2[C@H](COc3ccc(NC(=O)Nc4cccc(Cl)c4)cc3C(=O)N2C)O1 do in these assays?
EWS-Fli inh: inconclusive; PGC1a acetyl inh: 2.6; F508del corr: 0.3; FN deposit inh: -25.1; Env fusion inh: -4.2[16.7 µM]; PAX8 inh HTS: 13.5

How did C[C@H](CO)N1C[C@H](C)[C@H](CN(C)Cc2ccc(C(=O)O)cc2)Oc2ncc(C#CCN(C)C)cc2C1=O do in these assays?
EWS-Fli inh: -9.1; PGC1a acetyl inh: 4.6; FN deposit inh: -9.9; Env fusion inh: -10.3[16.7 µM]; PAX8 inh HTS: 4.5

Results for C[C@@H]1CN([C@H](C)CO)C(=O)c2cc(NC(=O)Nc3ccc(F)cc3)ccc2O[C@@H]1CN(C)C(=O)Nc1cccc2ccccc12 ?
EWS-Fli inh: 8.6; PGC1a acetyl inh: -4.1; F508del corr: 1.3; FN deposit inh: 2.5; PAX8 inh HTS: 70.3*

What do the screens show for `CNC(=O)C[C@H]1CC[C@H]2[C@H](COc3ccc(NC(=O)c4ccc(C(F)(F)F)cc4)cc3C(=O)N2C)O1`?
EWS-Fli inh: -7.4; PGC1a acetyl inh: 2.4; F508del corr: -1.5; FN deposit inh: -5.7; Env fusion inh: -5.1[16.7 µM]; PAX8 inh HTS: -8.3

What do the screens show for `C[C@H]1CN([C@@H](C)CO)C(=O)c2cc(NS(C)(=O)=O)ccc2O[C@@H]1CN(C)Cc1ccc(Cl)c(Cl)c1`?
EWS-Fli inh: 2.9; PGC1a acetyl inh: -2.0; F508del corr: -0.3; Env fusion inh: 61.7*[16.7 µM]; PAX8 inh HTS: -1.6

What do the screens show for `C[C@@H]1CN([C@H](C)CO)C(=O)c2cc(NC(=O)Nc3ccc(C(F)(F)F)cc3)ccc2O[C@@H](C)CCCCO[C@H]1CN(C)C(=O)Nc1ccc(F)cc1`?
EWS-Fli inh: 7.8; PGC1a acetyl inh: -10.6; F508del corr: -0.5; Env fusion inh: 46.6[16.7 µM]; PAX8 inh HTS: 84.1*

What do the screens show for `COc1ccc([C@H]2CC(=O)C=C(c3cc(C)ccc3OC)C2)cc1`?
EWS-Fli inh: 59.9*; F508del corr: 1.9; FN deposit inh: -1.6; Env fusion inh: -12.6; PAX8 inh HTS: 18.8

What do the screens show for `Cc1ccc(C)c(NC(=S)NC(NC(=O)/C=C/c2ccccc2)C(Cl)(Cl)Cl)c1` (stereo not drawn)?
PGC1a acetyl inh: 1.9; FN deposit inh: -5.8; Env fusion inh: 47.7; PAX8 inh HTS: 67.7*

Results for Nc1ccc(-c2ncc(-c3ccccc3)o2)cc1 ?
EWS-Fli inh: 64.9*; F508del corr: 0.6; FN deposit inh: -4.7; Env fusion inh: 37.4; PAX8 inh HTS: -32.8

Results for CN(CC(=O)NCCc1ccc(S(N)(=O)=O)cc1)CC(=O)Nc1ccccc1Cl ?
EWS-Fli inh: -1.0; PGC1a acetyl inh: 5.2; F508del corr: 2.4; FN deposit inh: 4.5; PAX8 inh HTS: 11.3

Results for C[C@H](CO)N1C[C@H](C)[C@@H](CN(C)C(=O)C2CCCCC2)OCCCC[C@H](C)Oc2ccc(NC(=O)Nc3ccccc3)cc2C1=O ?
EWS-Fli inh: 8.3; PGC1a acetyl inh: 0.3; F508del corr: -1.0; FN deposit inh: -5.9; Env fusion inh: -14.1[16.7 µM]; PAX8 inh HTS: -1.6

What do the screens show for `COc1cccc(-c2ccc(C3[C@@H]4CN(C(=O)c5cnccn5)C[C@H]3N4)cc2)c1` (stereo partly drawn)?
EWS-Fli inh: 52.2*!; PGC1a acetyl inh: 1.5; F508del corr: -4.7; FN deposit inh: -5.4; PAX8 inh HTS: -21.3

What do the screens show for `COc1cccc(NC(=O)N[C@@H]2C=C[C@H](CC(=O)Nc3ccc(-c4ccccc4)cc3)O[C@@H]2CO)c1`?
EWS-Fli inh: 5.8; PGC1a acetyl inh: 18.2; F508del corr: 0.4; FN deposit inh: 4.6; PAX8 inh HTS: 37.9

Results for CC1(C(=O)NCc2cccs2)Cc2c(-c3cccc(C(F)(F)F)c3)ccnc2O1 (stereo not drawn) ?
EWS-Fli inh: 55.3*; PGC1a acetyl inh: -8.2; F508del corr: 6.6; FN deposit inh: 8.9; Env fusion inh: -129.4; PAX8 inh HTS: 37.4

How did Cc1ccc(S(=O)(=O)Nc2ccc3c(c2)CC(=O)N([C@H](C)CO)C[C@H](C)[C@H](CN(C)Cc2ccc(Cl)c(Cl)c2)O3)cc1 do in these assays?
EWS-Fli inh: -13.0; PGC1a acetyl inh: -0.4; F508del corr: 4.4; FN deposit inh: 4.4; Env fusion inh: 10.9[16.7 µM]; PAX8 inh HTS: 6.9

Results for O=C1[C@H]2[C@@H](C3CC3)N3C(=O)CN(CC4CC4)C(=O)[C@@]3(Cc3ccccc3)[C@H]2C(=O)N1c1ccccc1 ?
EWS-Fli inh: -4.6; F508del corr: 2.1; FN deposit inh: 4.0; Env fusion inh: 70.0*; PAX8 inh HTS: -9.6

High-throughput results from PubChem BioAssay.
